In ChEMBL document CHEMBL4609986 (Bioorg Med Chem, 2020):

Tests used:
[1] = target: T1, Dual specificity tyrosine-phosphorylation-regulated kinase 1A (Homo sapiens, UniProt Q13627); assay: Inhibition of DYRK1A in human pancreatic islets assessed as induction of pancreatic beta-cells replication measured after 48 hrs by Hoechst 33342 staining based analysis
Procedure, shortened: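 Human islets (85-95% purity) rested 12 h in low-glucose DMEM with 10% FBS and 20 nM exendin-4. Dispersed to single cells and plated on 804G-conditioned-matrix 384-well plates for 48 h. Treated 48 h, then fixed with 4% PFA. Stained with anti-insulin, anti-Ki-67 and 4 μM Hoechst 33342; Ki67+Insulin+/Insulin+ scored by high-content imaging against per-plate cutoffs.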

[2] = target: T1, Dual specificity tyrosine-phosphorylation-regulated kinase 1A; assay: Inhibition of human DYRK1A transfected in HEK293T cells co-transfected with Renilla plasmid, pGL3-NFAT and NFATc1 assessed as derepression of NFAT-dependent luciferase activity measured after 48 hrs by luciferase assay; assay type: cell-based, HEK-293T
Procedure, shortened: (§1)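 HEK293T cells transfected with PEI using DYRK1A, Renilla plasmid, IL-2-based pGL3-NFAT firefly reporter and NFATc1. Next day the same transfected population was split into 96-well plates; 6 h later cells were treated for 48 h (11-point dose curve, n = 4), then lysed. EC50 from firefly/Renilla ratio, 4-parameter agonist fit. CC50 from loss of constitutive Renilla signal, 4-parameter inhibitor fit.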

[3] = (§2) Cytotoxicity against human HEK293T cells transfected with DYRK1A co-tranfected with Renilla plasmid, pGL3-NFAT and NFATc1 assessed as reduction in luciferase activity by measuring cell number; assay type: cell-based, HEK-293T; procedure, shortened: as §1
Homo sapiens = organism: Homo sapiens; assay: Selectivity index, ratio of CC50 for human HEK293T cells transfected with DYRK1A co-tranfected with Renilla plasmid, pGL3-NFAT and NFATc1 assessed as reduction in luciferase activity by measuring cell number to EC50 for human DYRK1A transfected in HEK293T cells co-transfected with Renilla plasmid, pGL3-NFAT and NFATc1 assessed as derepression of NFAT-dependent luciferase activity measured after 48 hrs by luciferase assay; assay type: cell-based; procedure, shortened: as §1
[4] = Cytotoxicity against mouse R7T1 cells assessed as reduction in cell viability measured after 48 hrs by Hoechst 33342 staining based analysis
Procedure, shortened: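 Mouse R7T1 β-cells cultured in high-glucose DMEM with 10% FBS, doxycycline and pyruvate, plated at 25,000 cells/well. Treated in quadruplicate 6 h later (0.169–10,000 nM) for 48 h. Cells fixed in paraformaldehyde and stained with 4 μM Hoechst 33342; nuclei counted by high-content imaging.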

[5] = Selectivity index, ratio of CC50 for mouse R7T1 cells assessed as reduction in cell viability measured after 48 hrs by Hoechst 33342 staining based analysis to MEC for inhibition of DYRK1A in human pancreatic islets assessed as induction of pancreatic beta-cells replication measured after 48 hrs by Hoechst 33342 staining based analysis
[6] = Half life in mouse liver microsomes at 1 uM preincubated for 10 mins followed by NADPH addition and measured up to 40 mins by LC-MS/MS analysis; assay type: ADME, Microsome
Procedure, shortened: (§3)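 Human or mouse liver microsomes, each run separately, in 100 mM KxPO4 pH 7.4 with 10 mM MgCl2 and 1 μM test compound. Pre-incubated 10 min at 37 °C, then started with 1 mM NADPH. Quenched in acetonitrile stop solution at 0, 10, 20 and 40 min, centrifuged, diluted and analysed by LC-MS/MS.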

[7] = Half life in human liver microsomes at 1 uM preincubated for 10 mins followed by NADPH addition and measured up to 40 mins by LC-MS/MS analysis; assay type: ADME, Microsome; procedure, shortened: as §3
[8] = Apparent permeability in human Caco2 cells measured after 2 hrs by LC-MS/MS analysis; assay type: ADME, cell-based, Caco-2; conditions: for Papp at 2 h: Caco-2
Procedure, shortened: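 Caco-2 monolayers grown on polycarbonate filter inserts (5 × 10⁵ cells/well seeded) and differentiated 21 ± 4 days. Transport run in HBSS with 25 mM HEPES, pH 7.4, 37 °C; compound added donor side. Receiver sampled over 2 h, donor at 0 and 2 h; LC-MS/MS with internal standard. Papp = (dC_rec/dt)/(A × C0,donor) × 10^6.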

HEK-293T = assay: as §2; assay type: cell-based; conditions: hek-293t; procedure, shortened: as §1
[9] = target: T1, Dual specificity tyrosine-phosphorylation-regulated kinase 1A; assay: Binding affinity to wild-type human partial length DYRK1A (H129 to S509 residues) expressed in mammalian expression system by Kinomescan method
Procedure, shortened: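 Kd measured in a KdELECT binding assay using an 11-point, 3-fold dilution series with three DMSO control points.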

[10] = target: Maternal embryonic leucine zipper kinase (Homo sapiens, UniProt Q14680); assay: Binding affinity to wild-type human full length MELK (M1 to V651 residues) expressed in bacterial expression system by Kinomescan method
Chain of Maternal embryonic leucine zipper kinase (Q14680 whole entry, the tested form may be a part): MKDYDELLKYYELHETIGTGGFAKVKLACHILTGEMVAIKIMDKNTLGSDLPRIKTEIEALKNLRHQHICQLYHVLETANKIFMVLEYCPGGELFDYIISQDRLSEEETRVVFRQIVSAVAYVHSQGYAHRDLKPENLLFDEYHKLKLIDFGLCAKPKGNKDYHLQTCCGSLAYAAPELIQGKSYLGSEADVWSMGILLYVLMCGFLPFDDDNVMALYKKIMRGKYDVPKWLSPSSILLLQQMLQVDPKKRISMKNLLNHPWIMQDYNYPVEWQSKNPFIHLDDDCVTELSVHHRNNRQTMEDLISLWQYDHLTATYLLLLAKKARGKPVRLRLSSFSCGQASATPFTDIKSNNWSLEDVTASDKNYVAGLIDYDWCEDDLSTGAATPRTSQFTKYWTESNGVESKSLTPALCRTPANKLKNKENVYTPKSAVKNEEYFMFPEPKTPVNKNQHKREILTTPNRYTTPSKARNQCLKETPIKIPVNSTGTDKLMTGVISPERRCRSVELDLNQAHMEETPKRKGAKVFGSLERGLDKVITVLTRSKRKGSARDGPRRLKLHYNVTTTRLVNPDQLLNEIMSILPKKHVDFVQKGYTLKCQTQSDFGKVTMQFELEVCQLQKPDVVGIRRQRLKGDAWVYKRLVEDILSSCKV

AURKB (Aurora kinase B) = AURKB (Aurora kinase B) (Homo sapiens, UniProt Q96GD4); assay: Inhibition of AURKB in human HEK293T cells assessed as reduction in cell viability at 40 nM measured after 48 hrs relative to control; assay type: cell-based, HEK-293T
Chain of AURKB (Aurora kinase B) (Q96GD4 whole entry): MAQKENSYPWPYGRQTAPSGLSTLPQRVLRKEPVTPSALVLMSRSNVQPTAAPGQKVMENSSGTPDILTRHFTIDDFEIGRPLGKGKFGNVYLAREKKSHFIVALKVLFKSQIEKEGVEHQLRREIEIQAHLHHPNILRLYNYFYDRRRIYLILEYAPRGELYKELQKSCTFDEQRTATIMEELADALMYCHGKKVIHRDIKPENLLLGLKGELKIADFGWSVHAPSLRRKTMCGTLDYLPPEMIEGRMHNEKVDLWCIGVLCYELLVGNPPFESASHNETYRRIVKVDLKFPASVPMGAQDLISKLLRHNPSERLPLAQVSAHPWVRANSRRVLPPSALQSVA
Procedure, shortened: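 Cells were exposed to the Aurora inhibitor at 40 nM, alone or combined with a second DYRK1A inhibitor at 30, 90 or 270 nM, for 48 h. They were then fixed, stained and counted. Cell number is given as a percentage of untreated wells, with n = 4-16 and error bars as standard deviation.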

Row | SMILES | MEC [1] | EC50 [2] | CC50 [3] | Ratio CC50/EC50 (Homo sapiens) | CC50 [4] | Selectivity Index [5] | t1/2 [6] | t1/2 [7] | Papp at 2 h [8] | Papp ([8]; caco-2, 2 h) | CC50 (HEK-293T) | Kd [9] | Kd [10] | inhibition at 48 h, 0.04 µM (AURKB (Aurora kinase B))
1 | CCOC(=O)c1cnc2ccc(-c3cc(Cl)c(O)c(Cl)c3)nc2c1N[C@H]1CC[C@H](CC(N)=O)CC1 | 63 nM | 43 nM | 1890 nM | 44 | 1390 nM | 22 | > 2.65 h | 0.467 h | 0.01 ×10⁻⁶ cm/s |  |  |  |  | 
2 | CCCCNC(=O)c1cnc2ccc(-c3cc(Cl)c(O)c(Cl)c3)nc2c1N[C@H]1CC[C@H](C(=O)N2CCOCC2)CC1 | 63 nM | 56 nM | 2120 nM | 38 | 2440 nM | 39 | > 2.65 h | 1.58 h |  | 9.1 ×10⁻⁶ cm/s |  |  |  | 
3 | CCCCNC(=O)c1cnc2ccc(-c3cc(Cl)c(O)c(Cl)c3)nc2c1N[C@H]1CC[C@H](C(N)=O)CC1 | 125 nM | 175 nM |  | 39 | 1790 nM | 14 |  |  |  |  | 6850 nM |  |  | 
4 | CCOC(=O)c1cnc2ccc(-c3cc(Cl)c(O)c(Cl)c3)nc2c1NC1CCN(C)CC1 | 3.3 nM | 6 nM |  | 170 | 387 nM | 117 | 2.15 h | > 2.65 h | 4.6 ×10⁻⁶ cm/s |  | 1020 nM |  |  | 
5 | CCOC(=O)c1cnc2ccc(-c3cc(C)c(O)c(C)c3)nc2c1N[C@H]1CC[C@H](CN(C)C)CC1 | 250 nM | 12 nM |  | > 842 | > 10000 nM | >40 |  |  |  |  | > 10000 nM |  |  | 
6 | CCOC(=O)c1cnc2ccc(-c3cc(Cl)c(O)c(Cl)c3)nc2c1N[C@H]1CC[C@H](CN)CC1 |  | 8 nM |  | 20 |  |  |  |  |  |  | 165 nM | 0.22 nM | 9 nM | 
7 | CN(C)C[C@H]1CC[C@H](Nc2c(C#N)cnc3ccc(-c4cc(Cl)c(O)c(Cl)c4)nc23)CC1 | 10 nM | 45 nM |  | > 220 | 160 nM | 16 |  |  |  |  | > 10000 nM |  |  | 
8 | CCN(CCO)CCCOc1ccc2c(Nc3cc(CC(=O)Nc4cccc(F)c4)[nH]n3)ncnc2c1 [DEFOSBARASERTIB] |  |  |  |  |  |  |  |  |  |  |  |  |  | 41%
9 | CCNC(=O)c1cnc2ccc(-c3ccnc(N)c3)nc2c1N[C@H]1CC[C@H](CN(C)C)CC1 | > 500 nM | 46 nM |  | > 216 | 330 nM |  |  |  |  |  | > 10000 nM |  |  | 
10 | CCOC(=O)c1cnc2ccc(-c3cc(Cl)c(O)c(Cl)c3)nc2c1N[C@H]1CC[C@H](CNC(C)=O)CC1 | 68 nM | 15 nM |  | 217 | 1020 nM | 15 |  |  |  |  | 3340 nM |  |  | 
11 | CC(=O)NC[C@H]1CC[C@H](Nc2c(CO)cnc3ccc(-c4cc(Cl)c(O)c(Cl)c4)nc23)CC1 | 500 nM | 16 nM |  | 71 | 1710 nM | 3.4 |  |  |  |  | 1140 nM |  |  | 
12 | CCCCNC(=O)c1cnc2ccc(-c3cc(Cl)c(O)c(Cl)c3)nc2c1N[C@H]1CC[C@H](CN(C)C)CC1 |  | 3 nM |  | 17 |  |  |  |  |  |  | 51 nM | 0.075 nM | 12 nM | 
13 | O=C(O)c1ccc(Nc2ncc3c(n2)-c2ccc(Cl)cc2C(c2c(F)cccc2F)=NC3)cc1 [MLN-8054] |  |  |  |  |  |  |  |  |  |  |  |  |  | 22%
14 | CCOC(=O)c1cnc2ccc(-c3ccnc(N)c3)nc2c1N[C@H]1CC[C@H](CN2CCOCC2)CC1 | 3.3 nM | 37 nM | 2960 nM | 79 | 856 nM | 259 | 0.25 h | 0.617 h | 2.7 ×10⁻⁶ cm/s |  |  |  |  | 
15 | CCOC(=O)c1cnc2ccc(-c3cc(Cl)c(O)c(Cl)c3)nc2c1N[C@H]1CC[C@H](C(=O)N(C)C)CC1 | 31 nM | 50 nM |  | 119 | 2810 nM | 91 | > 2.65 h | > 2.65 h | 0.12 ×10⁻⁶ cm/s |  | 5900 nM | 0.6 nM | 13 nM | 
16 | CCOC(=O)c1cnc2ccc(-c3cc(Cl)c(O)c(Cl)c3)nc2c1N[C@H]1CC[C@H](CN(C)C)CC1 |  | 7 nM |  | 26 |  |  |  |  |  |  | 186 nM | 0.16 nM | 11 nM | 
